Among the data in ChEMBL document CHEMBL3621130, “Identification and characterization of β-sitosterol target proteins” (Bioorg Med Chem Lett, 2015) are Activity values, retold here.

Assay type in all cases: cell-based
The target of test [1] is T1, Peroxisomal multifunctional enzyme type 2 (Homo sapiens) (UniProt P51659).
T1 sequence (whole entry): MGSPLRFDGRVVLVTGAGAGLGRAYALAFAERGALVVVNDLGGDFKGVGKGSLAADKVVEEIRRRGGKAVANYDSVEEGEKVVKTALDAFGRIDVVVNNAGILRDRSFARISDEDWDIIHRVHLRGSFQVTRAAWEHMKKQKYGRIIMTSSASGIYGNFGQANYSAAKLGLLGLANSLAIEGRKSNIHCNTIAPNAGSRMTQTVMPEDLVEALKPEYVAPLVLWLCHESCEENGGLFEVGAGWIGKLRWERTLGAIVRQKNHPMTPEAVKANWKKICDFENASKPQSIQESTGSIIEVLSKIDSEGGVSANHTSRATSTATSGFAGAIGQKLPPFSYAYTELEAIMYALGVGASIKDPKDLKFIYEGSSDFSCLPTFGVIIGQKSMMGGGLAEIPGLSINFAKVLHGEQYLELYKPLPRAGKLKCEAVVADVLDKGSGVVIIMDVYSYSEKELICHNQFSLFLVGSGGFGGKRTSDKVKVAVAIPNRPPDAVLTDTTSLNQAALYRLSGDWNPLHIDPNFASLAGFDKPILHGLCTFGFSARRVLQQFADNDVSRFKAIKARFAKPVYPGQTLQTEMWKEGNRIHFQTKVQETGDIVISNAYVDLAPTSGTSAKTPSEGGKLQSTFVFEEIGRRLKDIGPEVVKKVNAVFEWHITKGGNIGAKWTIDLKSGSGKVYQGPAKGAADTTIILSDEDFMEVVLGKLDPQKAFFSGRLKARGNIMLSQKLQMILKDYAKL
Kind of test: Binding affinity to 17beta-HSD4 in human DU145 cells at 200 nM by affinity chromatography analysis. The note with it: DU-145.

Test [2] deals with T2, 3-oxo-5-alpha-steroid 4-dehydrogenase 1 (Homo sapiens) (UniProt P18405).
T2 sequence (whole entry): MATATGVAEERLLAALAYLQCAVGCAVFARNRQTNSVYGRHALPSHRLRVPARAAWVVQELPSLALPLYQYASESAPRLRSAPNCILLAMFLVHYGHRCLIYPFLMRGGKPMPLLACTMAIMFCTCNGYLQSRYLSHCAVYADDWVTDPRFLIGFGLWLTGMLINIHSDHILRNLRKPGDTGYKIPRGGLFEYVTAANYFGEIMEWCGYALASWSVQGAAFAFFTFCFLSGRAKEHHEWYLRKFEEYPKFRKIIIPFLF
Description: Binding affinity to S5A1 in human DU145 cells at 200 to 600 nM by affinity chromatography analysis. The following applies: DU-145.

Test [3] deals with T1, Peroxisomal multifunctional enzyme type 2 (Homo sapiens). Kind of test: Binding affinity to 17beta-HSD4 in human PC3 cells at 200 nM by affinity chromatography analysis. The following applies: PC-3.
In test [4] the target is T2, 3-oxo-5-alpha-steroid 4-dehydrogenase 1 (Homo sapiens). Description: Binding affinity to S5A1 in human PC3 cells at 200 to 600 nM by affinity chromatography analysis. The following applies: PC-3.
Test [5] addresses T3, Peroxisomal multifunctional enzyme type 2 (Mus musculus) (UniProt P51660).
T3 sequence (whole entry): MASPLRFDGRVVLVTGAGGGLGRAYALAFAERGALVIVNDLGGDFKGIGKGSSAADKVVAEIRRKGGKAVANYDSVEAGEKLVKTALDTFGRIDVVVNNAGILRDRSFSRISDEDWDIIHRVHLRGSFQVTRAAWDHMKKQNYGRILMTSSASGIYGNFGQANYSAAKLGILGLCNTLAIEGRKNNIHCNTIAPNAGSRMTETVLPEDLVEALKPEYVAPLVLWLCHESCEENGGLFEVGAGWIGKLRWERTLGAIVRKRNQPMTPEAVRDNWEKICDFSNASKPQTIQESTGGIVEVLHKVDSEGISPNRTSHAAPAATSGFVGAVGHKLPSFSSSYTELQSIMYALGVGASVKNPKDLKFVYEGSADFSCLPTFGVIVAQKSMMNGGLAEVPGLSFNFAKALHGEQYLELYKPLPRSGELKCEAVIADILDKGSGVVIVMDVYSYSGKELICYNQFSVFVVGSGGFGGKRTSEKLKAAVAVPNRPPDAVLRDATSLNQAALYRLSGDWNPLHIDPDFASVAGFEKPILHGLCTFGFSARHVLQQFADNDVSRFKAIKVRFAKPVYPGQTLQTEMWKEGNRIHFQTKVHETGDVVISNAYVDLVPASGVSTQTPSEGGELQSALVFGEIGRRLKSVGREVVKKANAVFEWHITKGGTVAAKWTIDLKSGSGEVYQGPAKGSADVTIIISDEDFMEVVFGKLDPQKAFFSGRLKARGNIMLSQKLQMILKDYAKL
Kind of test: Binding affinity to 17beta-HSD4 in mouse RAW264.7 cells at 200 nM by Western blot analysis. The method, boiled down:
(§1)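 Streptavidin affinity pull-down was run side by side in lysates from LPS-treated and untreated mouse Raw264.7 macrophages. Biotin, biotinylated β-sitosterol or biotinylated cholesterol was used at 200 nM for 17β-HSD4 and 600 nM for E-Syt1. Probe incubation with lysate was 2 h, followed by overnight streptavidin agarose capture.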

Test [6] addresses T3, Peroxisomal multifunctional enzyme type 2 (Mus musculus). Kind of test: Binding affinity to 17beta-HSD4 in mouse LPS-treated RAW264.7 cells at 200 nM by Western blot analysis. The gist of the method: as §1
(In general: In western blotting, separated proteins are transferred to a membrane and probed.)

Test [7] has as its target T4, Extended synaptotagmin-1 (Homo sapiens) (UniProt Q9BSJ8).
T4 sequence (whole entry): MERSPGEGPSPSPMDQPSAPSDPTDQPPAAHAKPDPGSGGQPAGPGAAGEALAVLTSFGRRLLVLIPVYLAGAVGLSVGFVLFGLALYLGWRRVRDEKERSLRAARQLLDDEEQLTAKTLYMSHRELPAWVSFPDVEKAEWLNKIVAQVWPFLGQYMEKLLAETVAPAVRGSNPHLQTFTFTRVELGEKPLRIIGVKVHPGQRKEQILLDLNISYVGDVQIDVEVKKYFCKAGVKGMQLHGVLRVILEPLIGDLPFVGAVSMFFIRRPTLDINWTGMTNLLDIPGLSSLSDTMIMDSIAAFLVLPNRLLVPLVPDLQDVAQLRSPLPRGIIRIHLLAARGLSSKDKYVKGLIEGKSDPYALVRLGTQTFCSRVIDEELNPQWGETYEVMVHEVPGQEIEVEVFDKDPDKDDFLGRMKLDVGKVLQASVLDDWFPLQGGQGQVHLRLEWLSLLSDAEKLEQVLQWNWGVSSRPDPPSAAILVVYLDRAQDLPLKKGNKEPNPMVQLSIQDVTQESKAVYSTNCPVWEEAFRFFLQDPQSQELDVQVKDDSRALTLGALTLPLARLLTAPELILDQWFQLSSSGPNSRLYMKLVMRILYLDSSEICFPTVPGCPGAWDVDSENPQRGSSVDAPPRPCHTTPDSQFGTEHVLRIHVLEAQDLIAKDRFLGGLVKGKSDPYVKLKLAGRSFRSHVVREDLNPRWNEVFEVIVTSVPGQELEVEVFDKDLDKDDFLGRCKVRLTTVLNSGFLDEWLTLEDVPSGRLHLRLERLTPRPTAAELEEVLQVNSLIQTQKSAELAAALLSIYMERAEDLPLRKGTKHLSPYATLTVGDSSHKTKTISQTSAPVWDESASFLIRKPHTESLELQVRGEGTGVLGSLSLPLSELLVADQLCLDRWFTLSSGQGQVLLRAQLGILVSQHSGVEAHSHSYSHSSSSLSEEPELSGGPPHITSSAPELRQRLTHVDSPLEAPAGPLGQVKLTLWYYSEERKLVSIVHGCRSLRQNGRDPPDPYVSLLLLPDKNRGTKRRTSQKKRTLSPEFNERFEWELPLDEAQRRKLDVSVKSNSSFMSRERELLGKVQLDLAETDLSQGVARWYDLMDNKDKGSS
Kind of test: Binding affinity to E-Syt1 in human DU145 cells at 600 nM by affinity chromatography analysis. The following applies: DU-145.

For test [8], the target named is T4, Extended synaptotagmin-1 (Homo sapiens). Description: Binding affinity to E-Syt1 in human PC3 cells at 600 nM by affinity chromatography analysis. The note with it: PC-3.
For test [9], the target named is T3, Peroxisomal multifunctional enzyme type 2 (Mus musculus). Kind of test: Binding affinity to 17beta-HSD4 in mouse LPS-treated RAW264.7 cells at 200 nM after 2 hrs by MALDI mass spectrometry analysis.
The target of test [10] is T5, Extended synaptotagmin-1 (Mus musculus) (UniProt Q3U7R1).
T5 sequence (whole entry): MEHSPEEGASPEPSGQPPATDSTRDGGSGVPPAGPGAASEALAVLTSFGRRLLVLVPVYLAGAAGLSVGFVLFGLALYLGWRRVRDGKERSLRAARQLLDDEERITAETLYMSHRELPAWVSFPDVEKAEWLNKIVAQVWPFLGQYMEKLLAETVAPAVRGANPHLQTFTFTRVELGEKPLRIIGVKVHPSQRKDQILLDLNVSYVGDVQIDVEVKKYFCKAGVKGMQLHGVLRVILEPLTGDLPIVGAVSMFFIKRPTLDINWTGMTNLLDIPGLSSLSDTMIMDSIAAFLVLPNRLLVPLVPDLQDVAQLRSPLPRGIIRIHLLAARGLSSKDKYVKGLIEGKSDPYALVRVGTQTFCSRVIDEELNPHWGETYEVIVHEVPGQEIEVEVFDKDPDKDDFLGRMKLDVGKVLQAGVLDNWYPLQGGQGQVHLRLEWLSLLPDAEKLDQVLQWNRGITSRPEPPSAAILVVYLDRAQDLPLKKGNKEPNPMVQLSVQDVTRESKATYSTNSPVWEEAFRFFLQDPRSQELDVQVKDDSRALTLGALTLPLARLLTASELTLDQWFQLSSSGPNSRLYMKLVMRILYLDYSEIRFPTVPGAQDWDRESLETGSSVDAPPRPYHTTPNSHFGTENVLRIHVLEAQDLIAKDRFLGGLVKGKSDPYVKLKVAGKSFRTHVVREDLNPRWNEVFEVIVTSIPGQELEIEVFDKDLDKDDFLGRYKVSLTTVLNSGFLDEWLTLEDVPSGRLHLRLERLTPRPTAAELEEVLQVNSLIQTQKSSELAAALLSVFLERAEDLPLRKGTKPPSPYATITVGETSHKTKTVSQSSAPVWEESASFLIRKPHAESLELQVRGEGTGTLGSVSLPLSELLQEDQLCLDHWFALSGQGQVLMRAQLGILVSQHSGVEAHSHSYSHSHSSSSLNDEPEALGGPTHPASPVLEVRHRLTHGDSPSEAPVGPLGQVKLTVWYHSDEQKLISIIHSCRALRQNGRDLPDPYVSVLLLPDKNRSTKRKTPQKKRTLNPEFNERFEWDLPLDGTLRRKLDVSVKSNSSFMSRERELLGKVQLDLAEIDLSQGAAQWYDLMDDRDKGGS
Kind of test: Binding affinity to E-Syt1 in mouse RAW264.7 cells at 600 nM by Western blot analysis. The gist of the method: as §1

For test [11], the target named is T5, Extended synaptotagmin-1 (Mus musculus). Description: Binding affinity to E-Syt1 in mouse LPS-treated RAW264.7 cells at 600 nM by Western blot analysis. The gist of the method:
as §1

The target in test [12] is T3, Peroxisomal multifunctional enzyme type 2 (Mus musculus). Kind of test: Binding affinity to 17beta-HSD4 in mouse RAW264.7 cells at 200 nM after 2 hrs by MALDI mass spectrometry analysis. The gist of the method:
as §1

In test [13] the target is T5, Extended synaptotagmin-1 (Mus musculus). Kind of test: Binding affinity to E-Syt1 in mouse RAW264.7 cells at 600 nM after 2 hrs by MALDI mass spectrometry analysis. The method, boiled down: as §1
Test [14] has the same target. Description: Binding affinity to E-Syt1 in mouse LPS-treated RAW264.7 cells at 600 nM after 2 hrs by MALDI mass spectrometry analysis.

Calls of active or inactive are those of the source. The rule behind the calls is not given here.

Turning to `CC(C)CCC[C@@H](C)[C@H]1CC[C@H]2[C@@H]3CC=C4C[C@@H](OCc5cn(CCOCCOCCOCCNC(=O)CCCC[C@@H]6SC[C@@H]7NC(=O)N[C@@H]76)nn5)CC[C@]4(C)[C@H]3CC[C@]12C`, the outcome in test [1], in test [3], in test [5] and in [6] was Active. Further, the result in [2] and in test [4] was inactive.

For `CC[C@H](CC[C@@H](C)[C@H]1CC[C@H]2[C@@H]3CC=C4C[C@@H](OCc5cn(CCOCCOCCOCCNC(=O)CCCC[C@@H]6SC[C@@H]7NC(=O)N[C@@H]76)nn5)CC[C@]4(C)[C@H]3CC[C@]12C)C(C)C`, the result in test [1], in test [3], in test [7], in [8], in test [9] and in [10] was Active. In addition, the outcome in test [11], in test [12], in test [13], in [5], in test [14] and in test [6] was Active. In addition, the outcome in [2] and in test [4] was inactive.
